{"data": "Experimental data gathered from unrelated publications", "target": "Delta-type opioid receptor (OPRD1, Homo sapiens, UniProt P41143)", "observed": "ligand displacement", "concentration": "10 µM", "note": "Compare with care: the assays were run in different laboratories."}
{"SMILES": "CCN(Cc1ccccc1C(F)(F)F)C(=O)C1CCN(S(=O)(=O)c2ccc3[nH]ncc3c2)CC1", "test": "radioligand", "inhibition [%]": 6}
{"SMILES": "O=C(c1ccc(Cl)cc1)N(Cc1ccccc1)C1CCCCC1", "inhibition [%]": 33.4}
{"SMILES": "CCCNc1nc2ccccc2n1Cc1ccc(Cl)cc1", "inhibition [%]": -5.69}
{"SMILES": "COc1cc(NC(C)=O)c(Cl)cc1C(=O)Nc1nccs1", "inhibition [%]": 20.9}
{"SMILES": "Cc1cc(-c2nc(CN3CCNCC3)no2)cc2c1C(=O)N(Cc1ccc(OC(F)(F)F)cc1)C2", "test": "radioligand", "inhibition [%]": 45}
{"SMILES": "N#Cc1cc(Cn2c(N3CCCC3)nc3ccccc32)ccc1F", "inhibition [%]": -11.4}
{"SMILES": "O=C1N=C(N2CCCCN2)S/C1=C\\c1ccc(F)cc1O", "test": "radioligand", "inhibition [%]": 13}
{"SMILES": "CCN(CC)c1ccc(C2Nc3ccc(C(=O)c4ccccc4)cc3NC3=C2C(=O)CC(C)(C)C3)cc1 (centres unmarked)", "test": "radioligand", "inhibition [%]": 12}
